Laboratory results taken from ChEMBL document CHEMBL1806434, “Acyclic nucleoside phosphonates with a branched 2-(2-phosphonoethoxy)ethyl chain: efficient synthesis and antiviral activity” (Bioorg Med Chem, 2011).
Calls of active or inactive are those of the source. The calls are words filed in the database; no cut-off is given here.

Experiments:
[1] = test system: Sindbis virus; assay: Antiviral activity against Sindbis virus assessed as reduction of virus induced cytopathicity by cell based assay; type: functional, organism-based
Procedure, shortened: (§1)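 Confluent cell monolayers in 96-well plates (HEL, Vero, HeLa, CRFK or MDCK; the cell type per virus is not specified) infected with 100 CCID50 virus or 20 PFU and incubated with serial compound dilutions. Cytopathicity scored once it was complete in untreated infected controls.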

[2] = test system: Respiratory syncytial virus; assay: Antiviral activity against Respiratory syncytial virus Long assessed as reduction of virus induced cytopathicity by cell based assay; type: functional, organism-based; procedure, shortened: as §1
[3] = test system: Human alphaherpesvirus 3; assay: Antiviral activity against Varicella-zoster virus strain OKA expressing thymidine kinase assessed as reduction of virus induced cytopathicity by cell based assay; type: functional; conditions: for EC50: Human alphaherpesvirus 3, strain Oka vaccine; for Activity: strain Oka vaccine
Procedure, shortened: (§2)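 Confluent cell monolayers infected with 100 CCID50 virus, or 20 PFU for plaque assays, then incubated with serial compound dilutions. Host cells listed for the non-HIV panel are HEL fibroblasts, Vero, HeLa, CRFK or MDCK. Cytopathicity is scored, or plaques counted for VZV, once infected untreated controls reach full CPE.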

[4] = test system: Human alphaherpesvirus 3; assay: Antiviral activity against Varicella-zoster virus YS expressing thymidine kinase assessed as reduction of virus induced cytopathicity by cell based assay; type: functional, organism-based; conditions: for EC50: Human alphaherpesvirus 3, YS
[5] = test system: Human respirovirus 3; assay: Antiviral activity against Human parainfluenza virus 3 assessed as reduction of virus induced cytopathicity by cell based assay; type: functional, organism-based; procedure, shortened: as §1
[6] = test system: Human alphaherpesvirus 1; assay: Antiviral activity against Herpes simplex virus 1 strain KOS assessed as reduction of virus induced cytopathicity by cell based assay; type: functional, organism-based; conditions: for EC50: Human alphaherpesvirus 1, KOS; procedure, shortened: as §2
[7] = test system: Punta Toro virus; assay: Antiviral activity against Punta Toro virus assessed as reduction of virus induced cytopathicity by cell based assay; type: functional, organism-based; procedure, shortened: as §1
[8] = test system: Coxsackievirus B4; assay: Antiviral activity against Coxsackievirus B4 assessed as reduction of virus induced cytopathicity by cell based assay; type: functional, organism-based; procedure, shortened: as §1
[9] = test system: Mammalian orthoreovirus 1; assay: Antiviral activity against Reovirus-1 assessed as reduction of virus induced cytopathicity by cell based assay; type: functional, organism-based; procedure, shortened: as §1
[10] = test system: Human betaherpesvirus 5; assay: Antiviral activity against Human cytomegalovirus Davis assessed as reduction of virus induced cytopathicity by cell based assay; type: functional, organism-based; conditions: for EC50: Human betaherpesvirus 5, Davis; procedure, shortened: as §2
[11] = Cytotoxicity against human HEL cells assessed as alteration of cell morphology after 3 days by microscopic analysis; type: cell-based
Procedure, shortened: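 MCC taken as the lowest compound concentration producing microscopically detectable alteration of HEL fibroblast morphology.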

[12] = test system: Vaccinia virus; assay: Antiviral activity against Vaccinia virus Lederle assessed as reduction of virus induced cytopathicity by cell based assay; type: functional, organism-based; conditions: Orthopoxvirus vaccinia; procedure, shortened: as §2
[13] = test system: HEL; assay: Cytotoxicity against human HEL cells after 3 days by coulter counter; type: cell-based; conditions: 72 h
Procedure, shortened: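 HEL cells seeded at 5 × 10^3 cells/well and allowed to proliferate for 24 h, then exposed to a range of compound concentrations for 3 days at 37 °C. Cells counted with a Coulter counter.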

[14] = test system: Human alphaherpesvirus 3; assay: Antiviral activity against thymidine kinase-deficient Varicella-zoster virus YS/R assessed as reduction of virus induced cytopathicity by cell based assay; type: functional, organism-based; conditions: for EC50: Human alphaherpesvirus 3, YS/R
[15] = test system: Vesicular stomatitis virus; assay: Antiviral activity against Vesicular stomatitis virus assessed as reduction of virus induced cytopathicity by cell based assay; type: functional, organism-based; procedure, shortened: as §2
[16] = test system: Human alphaherpesvirus 1; assay: Antiviral activity against thymidine kinase-deficient acyclovir-resistant Herpes simplex virus 1 strain KOS assessed as reduction of virus induced cytopathicity by cell based assay; type: functional, organism-based; conditions: for EC50: Human alphaherpesvirus 1, KOS; procedure, shortened: as §2
[17] = test system: Human betaherpesvirus 5; assay: Antiviral activity against Human cytomegalovirus strain AD169 assessed as reduction of virus induced cytopathicity by cell based assay; type: functional, organism-based; conditions: for EC50: Human betaherpesvirus 5, AD169; procedure, shortened: as §2
[18] = test system: Human alphaherpesvirus 2; assay: Antiviral activity against Herpes simplex virus 2 strain G assessed as reduction of virus induced cytopathicity by cell based assay; type: functional, organism-based; conditions: for EC50: Human alphaherpesvirus 2, strain G; procedure, shortened: as §2
[19] = test system: Human alphaherpesvirus 3; assay: Antiviral activity against thymidine kinase-deficient Varicella-zoster virus 07/1 assessed as reduction of virus induced cytopathicity by cell based assay; type: functional, organism-based; conditions: for EC50: Human alphaherpesvirus 3, 07/1; procedure, shortened: as §2
[20] = Selectivity index, ratio CC50 for human HEL cells to EC50 for Human cytomegalovirus strain AD169; type: toxicity, cell-based; conditions: read-out: Ratio CC50/EC50
Procedure, shortened: (§3)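 HEL fibroblasts seeded at 5 × 10^3 cells/well and allowed to grow 24 h. Medium with compound dilutions is then added and cells are incubated 3 days at 37 °C before Coulter counting. CC50, the concentration halving cell number relative to untreated controls, is read from plots. SI is CC50 divided by the antiviral EC50 from the CPE or plaque-reduction assay in HEL cells.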

[21] = Selectivity index, ratio CC50 for human HEL cells to EC50 for Varicella-zoster virus YS expressing thymidine kinase; type: toxicity, cell-based; conditions: read-out: Ratio CC50/EC50; procedure, shortened: as §3
[22] = Selectivity index, ratio CC50 for human HEL cells to EC50 for thymidine kinase-deficient Varicella-zoster virus YS/R; type: toxicity, cell-based; conditions: read-out: Ratio CC50/EC50; procedure, shortened: as §3
[23] = Selectivity index, ratio CC50 for human HEL cells to EC50 for thymidine kinase-deficient Varicella-zoster virus 07/1; type: toxicity, cell-based; conditions: read-out: Ratio CC50/EC50; procedure, shortened: as §3
[24] = Selectivity index, ratio CC50 for human HEL cells to EC50 for Herpes simplex virus 1 strain KOS; type: toxicity, cell-based; conditions: read-out: Ratio CC50/EC50; procedure, shortened: as §3
[25] = Selectivity index, ratio CC50 for human HEL cells to EC50 for Varicella-zoster virus strain OKA expressing thymidine kinase; type: toxicity, cell-based; conditions: read-out: Ratio CC50/EC50; procedure, shortened: as §3
[26] = Selectivity index, ratio CC50 for human HEL cells to EC50 for thymidine kinase-deficient acyclovir-resistant Herpes simplex virus 1 strain KOS; type: toxicity, cell-based; conditions: read-out: Ratio CC50/EC50; procedure, shortened: as §3
[27] = Selectivity index, ratio CC50 for human HEL cells to EC50 for Herpes simplex virus 2 strain G; type: toxicity, cell-based; conditions: read-out: Ratio CC50/EC50; procedure, shortened: as §3
[28] = Selectivity index, ratio CC50 for human HEL cells to EC50 for Human cytomegalovirus Davis; type: toxicity, cell-based; conditions: read-out: Ratio CC50/EC50; procedure, shortened: as §3
[29] = Selectivity index, ratio CC50 for human HEL cells to EC50 for Vaccinia virus Lederle; type: toxicity, cell-based; conditions: read-out: Ratio CC50/EC50; procedure, shortened: as §3
[30] = test system: L1210; assay: Cytostatic activity against mouse L1210 cells; type: functional
[31] = test system: FM3A; assay: Cytostatic activity against mouse FM3A cells; type: functional
[32] = test system: CCRF-CEM; assay: Cytostatic activity against human CEM cells; type: cell-based

Row | Structure (SMILES) | Activity [1] | Activity [2] | EC50 [3] [µM] | EC50 [4] [µM] | Activity [5] | EC50 [6] [µM] | Activity [7] | Activity [8] | Activity [9] | EC50 [10] [µM] | MCC at 72 h [11] [µM] | EC50 [12] [µM] | CC50 [13] [µM] | EC50 [14] [µM] | Activity [15] | EC50 [16] [µM] | EC50 [17] [µM] | EC50 [18] [µM] | EC50 [19] [µM] | Activity [3] | further results
1 | CC(CP(=O)(O)O)OCCn1ccc(=O)[nH]c1=O (configuration not stated) | inactive | inactive | 6.3 | 9.9 | inactive | 43 | inactive | inactive | inactive | 34 | > 360 | > 360 | 291 | 12 | inactive | 97 | 36 | 34 | 13 | – | –
2 | Nc1ccn(C[C@@H](CO)OCP(=O)(O)O)c(=O)n1 [CIDOFOVIR] | – | – | 0.29 | – | – | 1.3 | – | – | – | 0.7 | > 317 | – | 254 | – | – | 1 | – | 0.9 | 0.1 | – | selectivity ratio [20]: 195; selectivity ratio [21]: 880; selectivity ratio [22]: 880; selectivity ratio [23]: 880; selectivity ratio [24]: 322; selectivity ratio [25]: 880; selectivity ratio [26]: 322; selectivity ratio [27]: 322; selectivity ratio [28]: 195; selectivity ratio [29]: 35
3 | CCC(CP(=O)(O)O)OCCn1cnc2c(N)ncnc21 (configuration not stated) | inactive | inactive | 19 | 42 | inactive | 238 | inactive | inactive | inactive | 243 | > 317 | > 317 | > 317 | 43 | inactive | 251 | 159 | 286 | 22 | – | CC50 [30]: > 660 µM; CC50 [31]: 432 µM; CC50 [32]: > 660 µM
4 | Nc1ncnc2c1ncn2CCOC(COCc1ccccc1)CP(=O)(O)O (configuration not stated) | inactive | inactive | – | – | inactive | – | inactive | inactive | inactive | – | – | – | – | – | inactive | – | – | – | – | inactive | Activity [4]: inactive; Activity [6]: inactive; Activity [10]: inactive; Activity [12]: inactive; Activity [14]: inactive; Activity [16]: inactive; Activity [17]: inactive; Activity [18]: inactive; Activity [19]: inactive
5 | Nc1ncnc2c1ncn2CCOC(Cc1ccccc1)CP(=O)(O)O (configuration not stated) | inactive | inactive | 2.9 | 2.9 | inactive | 53 | inactive | inactive | inactive | 68 | > 265 | > 265 | ≥ 247 | 2.5 | inactive | 53 | 59 | 86 | 4.7 | – | CC50 [30]: 273 µM; CC50 [31]: 90 µM; CC50 [32]: 530 µM
6 | O=c1[nH]cnc2c1ncn2CCOC(COCc1ccccc1)CP(=O)(O)O (configuration not stated) | inactive | inactive | – | – | inactive | – | inactive | inactive | inactive | – | – | – | – | – | inactive | – | – | – | – | inactive | Activity [4]: inactive; Activity [6]: inactive; Activity [10]: inactive; Activity [12]: inactive; Activity [14]: inactive; Activity [16]: inactive; Activity [17]: inactive; Activity [18]: inactive; Activity [19]: inactive
7 | O=c1ccn(CCOC(CO)CP(=O)(O)O)c(=O)[nH]1 (configuration not stated) | inactive | inactive | – | – | inactive | – | inactive | inactive | inactive | – | – | – | – | – | inactive | – | – | – | – | inactive | Activity [4]: inactive; Activity [6]: inactive; Activity [10]: inactive; Activity [12]: inactive; Activity [14]: inactive; Activity [16]: inactive; Activity [17]: inactive; Activity [18]: inactive; Activity [19]: inactive
